Source: ChEMBL document CHEMBL3286203, “Reactive oxygen species (ROS) inducible DNA cross-linking agents and their effect on cancer cells and normal lymphocytes” (J Med Chem, 2014)
pIC50: −log10 of the molar value. Activity calls are given as the source filed them. No cut-off for these calls is given here.

Assays:
[1] = Induction of apoptosis in human CLL cells at 10 uM after 24 hrs by Annexin/propidium iodide staining-based assay (reference value: 95%); assay type: functional
[2] = Induction of apoptosis in human CLL cells at 10 uM after 48 hrs by Annexin/propidium iodide staining-based assay (reference value: 91%); assay type: functional
NCI-H23 = assay: Cytotoxicity against human NCI-H23 cells after 48 hrs by SRB assay; assay type: functional; conditions: NCI-H23, 48 h
Outline: (§1)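 GI50 from the NCI Developmental Therapeutics Program in vitro human tumor cell screen. Cell lines were maintained in RPMI 1640 with 5% fetal bovine serum and 2 mM L-glutamine. They were seeded at 5000–40 000 cells/well, depending on each line's doubling time, then exposed to drug for 48 h at 37 °C, 5% CO2.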

KM12 = assay: Cytotoxicity against human KM12 cells after 48 hrs by SRB assay; assay type: functional; conditions: KM12, 48 h
Outline: (§2)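 GI50 was determined in the NCI Developmental Therapeutics Program in vitro 60-line cancer screen. Tumour lines were maintained in RPMI 1640 containing 5% FBS and 2 mM L-glutamine. Cells were inoculated at 5000–40 000 cells/well according to each line's doubling time before drug exposure.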

SF-268 = assay: Cytotoxicity against human SF268 cells after 48 hrs by SRB assay; assay type: functional; conditions: SF-268, 48 h; outline: as §1
SF-539 = assay: Cytotoxicity against human SF539 cells after 48 hrs by SRB assay; assay type: functional; conditions: SF-539, 48 h; outline: as §1
SNB-75 = assay: Cytotoxicity against human SNB75 cells after 48 hrs by SRB assay; assay type: functional; conditions: SNB-75, 48 h
Outline: (§3)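 GI50 from the NCI-60 DTP human tumour line screen. Lines grown in RPMI 1640 with 5% fetal bovine serum and 2 mM L-glutamine, plated at 5000–40 000 cells/well according to doubling time. Incubated 48 h at 37 °C, 5% CO2.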

Malme-3M = assay: Cytotoxicity against human MALME-3M cells after 48 hrs by SRB assay; assay type: functional; outline: as §2
SK-OV-3 = assay: Cytotoxicity against human SKOV3 cells after 48 hrs by SRB assay; assay type: functional; conditions: SK-OV-3, 48 h; outline: as §1
786-0 = assay: Cytotoxicity against human 786-0 cells after 48 hrs by SRB assay; assay type: functional; conditions: 786-0, 48 h; outline: as §2
CAKI-1 = assay: Cytotoxicity against human Caki1 cells after 48 hrs by SRB assay; assay type: functional; conditions: CAKI-1, 48 h; outline: as §2
MDA-MB-231 = assay: Cytotoxicity against human MDA-MB-231 cells after 48 hrs by SRB assay; assay type: functional; conditions: MDA-MB-231, 48 h; outline: as §1
T47D = assay: Cytotoxicity against human T47D cells after 48 hrs by SRB assay; assay type: functional; outline: as §3
CLL [3] = assay: Induction of apoptosis in human CLL cells at 10 uM by Annexin/propidium iodide staining-based assay; assay type: functional, cell-based; conditions: TDE = time-dependent effect
[4] = (§4) Induction of apoptosis in human CLL cells after 24 hrs by Annexin/propidium iodide staining-based assay; assay type: functional, cell-based
Outline: (§5)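 Primary CLL lymphocytes, Ficoll-Hypaque isolated from patient peripheral blood. Held fresh in RPMI 1640 with 10% autologous plasma. Dose–response over 24 h (n = 3). Apoptosis by annexin V–FITC/PI double staining and flow cytometry; IC50 derived from the dose–response.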

CLL [5] = assay: as §4; assay type: functional, cell-based; outline: as §5
[6] = Induction of apoptosis in human lymphocytes at 10 uM after 24 to 48 hrs by Annexin/propidium iodide staining-based assay; assay type: cell-based; conditions: lymphocyte
CLL [7] = assay: Induction of ROS generation in human CLL cells at 10 uM after 24 hrs by DCDFA assay in presence of NAC; assay type: functional, cell-based
Outline: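 Primary CLL cells given compound (10 μM) with or without N-acetyl cysteine ([…]) for 24 h. Global ROS measured by DCFDA staining and flow histograms; n = 8 patient samples.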

[8] = Induction of [32P]-labeled 49-mer oligonucleotide duplex DNA 12 with GNC sequence at terminus (unknown origin) interstrand cross-linking at 50 uM after 16 hrs by PAGE in presence of H2O2
Outline: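 32P-labelled 12a (1.0 μM) annealed with 1.5 equiv of 12b in 10 mM potassium phosphate pH 7 / 100 mM NaCl (65 °C for 3 min, then slow cooling). Duplex incubated with compound (final 1 μM–5 mM), with or without H2O2, in NaCl and potassium phosphate pH 8 at room temperature for 16 h. Quenched in formamide; 20% denaturing PAGE.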

[9] = Drug level in phosphate buffer treated with 40 mM N,N-Bis(2-chloroethyl)-4-(4,4,5,5-tetramethyl-1,3,2-dioxaborolan-2-yl)aniline after 30 mins by 1H-NMR analysis in presence of H2O2; assay type: physicochemical; conditions: 0.5 h
Outline: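 1H NMR of the boronate mustard (40 mM) with H2O2 (60 mM), 30 min after H2O2 addition. Solvent was 400 mM phosphate buffer pH 8 (50 μL) in DMSO-d6 (450 μL). Read-out is conversion to the activated product.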

[10] = Induction of [32P]-labeled 49-mer oligonucleotide duplex DNA 12 interstrand cross-linking (unknown origin) at purine nucleotide site using compound radiolabeled at 5' of 12a in phosphate buffer at pH 7 at 90 degC after 30 mins by PAGE
Outline: (§6)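 Cross-linked duplex, with strand 12a 32P-labelled at the 5′ end, heated at 90 °C either in phosphate buffer pH 7.0 or in 1.0 M piperidine. Cleavage sites were assigned by denaturing PAGE against G + A sequencing and Fe·EDTA markers.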

[11] = Induction of [32P]-labeled 49-mer oligonucleotide duplex DNA 12 interstrand cross-linking (unknown origin) at purine nucleotide site using compound radiolabeled at 5' of 12a at 90 deg C after 30 mins by PAGE in presence of piperidine; outline: as §6
CCRF-CEM = assay: Cytotoxicity against human CCRF-CEM cells after 48 hrs by SRB assay; assay type: functional; outline: as §2
MOLT-4 = assay: Cytotoxicity against human MOLT4 cells after 48 hrs by SRB assay; assay type: functional; conditions: MOLT-4, 48 h; outline: as §1
[12] = Induction of [32P]-labeled 49-mer oligonucleotide duplex DNA 12' with GNC sequence in middle (unknown origin) interstrand cross-linking at 1 mM after 12 hrs by PAGE in presence of H2O2
[13] = Induction of [32P]-labeled 49-mer oligonucleotide duplex DNA 12 with GNC sequence at terminus (unknown origin) interstrand cross-linking at 1 mM after 16 hrs by PAGE in presence of O2-
[14] = Induction of [32P]-labeled 49-mer oligonucleotide duplex DNA 12 with GNC sequence at terminus (unknown origin) interstrand cross-linking at 1 mM after 16 hrs by PAGE in presence of TBHP
[15] = Induction of [32P]-labeled 49-mer oligonucleotide duplex DNA 12 with GNC sequence at terminus (unknown origin) interstrand cross-linking at 1 mM after 16 hrs by PAGE in presence of OCL-
[16] = Drug level in deuterated phosphate buffer treated with 40 mM N,N-Bis(2-chloroethyl)-4-(4,4,5,5-tetramethyl-1,3,2-dioxaborolan-2-yl)aniline after 24 hrs by 1H-NMR analysis; assay type: physicochemical
Outline: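 1H NMR of the boronate mustard (40 mM) held 24 h in deuterated potassium phosphate buffer (4.0 mM) with no H2O2. Solvent was 1.0 M deuterated potassium phosphate buffer/DMSO-d6/D2O = 2:450:48.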

Structure (SMILES) | Activity [1] | Activity [2] | GI50 (NCI-H23) | GI50 (KM12) | GI50 (SF-268) | GI50 (SF-539) | GI50 (SNB-75) | GI50 (Malme-3M) | GI50 (SK-OV-3) | GI50 (786-0) | GI50 (CAKI-1) | GI50 (MDA-MB-231) | GI50 (T47D) | Activity (CLL [3]) | pIC50 [4] | Activity [8] | Activity [10] | Activity [11] | GI50 (CCRF-CEM) | GI50 (MOLT-4) | also measured
CC1(C)OB(c2ccc(N(CCCl)CCBr)cc2)OC1(C)C | 90% | 81% | 5.38 µM | 31.3 µM | 4.9 µM | 6.37 µM | 10.7 µM | 18.4 µM | 9.25 µM | 8.95 µM | 3.52 µM | 22.8 µM | 12 µM | tde | 4.97 | 3% | Active | Active | 5.03 µM | 3.69 µM | Activity (CLL [5]): Dose-dependent effect; Activity [6]: Toxic; Activity (CLL [7]): inactive; Drug metabolism [9]: metabolite_detected
CC1(C)OB(c2ccc(N(CCCl)CCCl)cc2)OC1(C)C | 93% | 83% | 4.57 µM | 14.9 µM | 4.61 µM | 5.7 µM | 7.98 µM | 17.5 µM | 8.03 µM | 5.35 µM | 2.78 µM | 16.5 µM | 10.7 µM | tde | 5.03 | 3% | Active | Active | 3.34 µM | 3.48 µM | Activity (CLL [5]): Dose-dependent effect; Activity [6]: Toxic; Activity [12]: 27%; Activity [13]: 5%; Activity [14]: 1%; Activity [15]: 0.9%; Drug metabolism [16]: metabolite_detected
CC1(C)OB(c2ccc(N(CCBr)CCOS(C)(=O)=O)cc2)OC1(C)C |  |  |  |  |  |  |  |  |  |  |  |  |  |  |  | 3% | Active | Active |  |  | 
CC1(C)OB(c2ccc(N(CCCl)CCOS(C)(=O)=O)cc2)OC1(C)C |  |  | 4.7 µM | 25.8 µM | 5.39 µM | 4.83 µM | 5.85 µM | 14 µM | 8.96 µM | 6.55 µM | 3.1 µM | 22.1 µM | 8.49 µM |  |  | 3% | Active | Active | 4.01 µM | 3.74 µM | Activity [13]: 5%; Activity [14]: 1%; Activity [15]: 0.9%
CC1(C)OB(c2ccc(N(CCBr)CCBr)cc2)OC1(C)C |  |  |  |  |  |  |  |  |  |  |  |  |  |  |  | 3% | Active | Active |  |  | Activity [12]: 35%
